According to ChEMBL document CHEMBL3865807, “Syntheses and photodynamic activity of some glucose-conjugated BODIPY dyes” (Eur J Med Chem, 2016):
Activity calls are given as the source filed them. The calls are words filed in the database; no cut-off is given here.

Test system: A549
Assay: Induction of morphological changes in human A549 cells assessed as cell shrinking up to 2.5 uM preincubated for 1 hr followed by 0.77 mW/cm2 white light irradiation for 80 mins measured after 24 hrs by phase contrast microscopy
Type: functional, cell-based
Outline: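 A549 cells (1×10^5/well) on coverslips given vehicle (0.1% DMSO) or compound (0.625, 1.25, 2.5 µM) for 1 h, then irradiated 80 min (0.77 mW/cm²); kept 24 h in regular medium and examined unstained by phase-contrast microscopy (40× objective); representative fields imaged; experiments done three times.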

SMILES: CCC1=C(C)C2=C(C)c3c(C)c(CC)c(C)n3[B-](F)(F)[N+]2=C1/C=C/c1ccc(O[C@H]2O[C@H](CO)[C@@H](O)[C@H](O)[C@H]2O)cc1
- Activity: Active
